Source: PubChem BioAssay
Sampled rows, rich in hits. Any-hit rate of the full collection: about 1.6%.
MDM2 E3 inh = MDM2-luciferase reporter signal enhancers, primary screen, MDM2 E3 ligase inhibitor project, cell-based, luminescence, 1536-well | 0.11% of 210,000 active | E3 ubiquitin-protein ligase Mdm2 (Homo sapiens), Q00987 | cell-based MDM2 ubiquitination luciferase reporter, 2 h; 0 = plate control, 100 = twice control, blank-subtracted | signal enhancement, % at 5 µM;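 active = signal enhancement of 30% or more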;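 also: luminescence tracks abundance of the self-degrading MDM2-luciferase fusion protein; higher signal means inhibition of MDM2 E3 ligase activity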
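Material: stable MDM2–luciferase fusion reporter cells / Quantity: 2000 cells/well / Dosing: single 5 µM compound dose, 0.2% final DMSO / Buffer or medium: DMEM / Schedule: 4 h cell settling then 2 h compound exposure, 37 °C / Detection: luminescence with SteadyLite reagent, 15 min at room temperature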
Wee1 stabilizer = Wee1 degradation inhibitors, primary screen, cell-based, HeLa, Wee1K328M-luciferase, luminescence; Wee1-like protein kinase (Homo sapiens), P30291; HeLa Luc-Wee1K328M stability; 100% = proteasome inhibitor MG132 effect; reporter increase, % at 5 µM; 1.2% of 220,000 active;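 active = activation above the mean of all tested compounds plus 3 SD, set per screening run, cut at about 8.8% in these data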;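 also: cells exposed to compound for 20 h before luminescence read; 0% = DMSO alone and 100% = MG132 at 30 µM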
Target sequence (P30291 whole entry K328M): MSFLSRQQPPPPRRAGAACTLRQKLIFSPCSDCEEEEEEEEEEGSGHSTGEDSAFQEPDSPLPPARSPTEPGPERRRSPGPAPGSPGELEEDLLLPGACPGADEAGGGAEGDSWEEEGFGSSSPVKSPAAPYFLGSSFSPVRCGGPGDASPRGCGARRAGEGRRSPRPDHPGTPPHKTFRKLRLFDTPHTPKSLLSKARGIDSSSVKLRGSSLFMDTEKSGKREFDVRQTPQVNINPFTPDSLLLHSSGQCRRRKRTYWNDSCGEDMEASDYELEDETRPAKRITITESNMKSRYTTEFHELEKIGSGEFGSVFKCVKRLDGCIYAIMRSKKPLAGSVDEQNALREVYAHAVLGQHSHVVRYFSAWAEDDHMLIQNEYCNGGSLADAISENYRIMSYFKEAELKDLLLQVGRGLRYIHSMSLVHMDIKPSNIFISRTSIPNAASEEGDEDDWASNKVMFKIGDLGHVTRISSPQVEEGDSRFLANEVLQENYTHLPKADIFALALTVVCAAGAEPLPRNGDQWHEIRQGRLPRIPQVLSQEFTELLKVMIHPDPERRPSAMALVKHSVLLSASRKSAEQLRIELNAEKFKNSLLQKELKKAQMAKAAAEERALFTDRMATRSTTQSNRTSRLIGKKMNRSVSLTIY
TNF death inh = inhibitors of TNF-alpha triggered necroptosis, primary screen, cell-based, Jurkat FADD-/-, single concentration. Jurkat FADD-/- TNF necroptosis rescue, ATP luminescence, 24 h; 0 = TNF only, 100 = no-TNF cells. activation (protection from cell death), % at 10 µM. 0.068% of 220,000 active;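 active = activation, meaning protection from cell death, of at least 50% relative to plate controls; inactive = activation below 50%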;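 also: necroptosis triggered by 40 ng/mL TNF-alpha added together with compound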
Pf gametocyte = late stage P. falciparum gametocyte viability inhibitors, primary screen, ATP luminescence, HTS. P. falciparum stage V gametocytes, 24 h. inhibition, % at 10.9 µM. 0.065% of 150,000 active;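 active = inhibition above the mean plus 3 SD of compounds within the control limits, set per campaign, cut at about 38% in these data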;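 also: 0% = DMSO wells and 100% = medium only without gametocytes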
zVAD death inh = inhibitors of zVAD-triggered necroptosis, primary screen, L929 cells | L929 zVAD necroptosis rescue, ATP luminescence, 24 h; with zVAD 60 µM | viability rescue, % at 10 µM | 0.38% of 220,000 active;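 active = activation, scaled between plate controls, above about 75%, limit read from the data; inactive = activation under that limit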;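 also: 0% = zVAD with DMSO and 100% = DMSO alone without zVAD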
zVAD death conf = inhibitors of zVAD-triggered necroptosis in L929, confirmation, L929 cells, duplicate runs | AID 463117, 2010 | 16% of 760 active | activation (protection from necroptosis), % at 10 µM | shares compounds with zVAD death inh | L929 zVAD-induced necroptosis rescue, ATP luminescence, 24 h;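 active = mean protection from necroptosis of at least 50% over duplicate tests; inactive = mean protection below 50%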;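 also: 0% = cells with zVAD alone and 100% = vehicle cells without zVAD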
An asterisk follows results filed as active; x = no result shown.

SMILES	MDM2 E3 inh	Wee1 stabilizer	TNF death inh	Pf gametocyte	zVAD death inh	zVAD death conf
COc1cc(/C=N/NC(=O)c2ccc3ccccc3c2)ccc1Oc1ccc([N+](=O)[O-])cn1	x	1	6	-18	76*	4
O=C(Nc1ccc(NC(=O)c2ccccc2O)cc1)Nc1ccc(F)cc1F	-9	1	10	8	78*	33
O=C(OCn1ncc(Cl)c(Cl)c1=O)c1ccc(F)cc1	-17	3	-25	x	78*	53*
c1ccc(-n2cnc3cc(NCc4ccncc4)ccc32)cc1	-26	-3	1	14	83*	58*
O=C(c1cccs1)n1nc(-c2ccccc2)nc1NCc1ccco1	-10	0	-1	x	1	x
CCOC(=O)c1ccc(Oc2nc(N(C)C)nc(N(C)C)n2)cc1	-21	1	-1	x	0	x
CCCNC(=O)C1=C(C)C(=O)OC12CCC(C)CC2 (centres undefined)	-9	7	0	x	0	x
CCOC(=O)COc1ccc2c(=O)cc(-c3ccccc3)oc2c1	-13	0	3	-3	0	x
Cc1ccc(N(Cc2cc3ccc(C)cc3[nH]c2=O)C(=O)c2ccco2)cc1	x	2	0	-21	-1	x
O=c1c(Cl)c(Cl)cnn1Cc1ccc(F)cc1	-93	-1	-6	15	55	x
Cc1c(N=C2NC(=O)C(CC(=O)Nc3ccc(Cl)cc3)S2)c(=O)n(-c2ccccc2)n1C (centres undefined)	-15	0	-1	4	0	x
O=c1[nH]c2ccccc2nc1/C=C/c1ccc(F)cc1	4	2	-4	-8	67	x
CC(=O)Nc1ccc2nc(-c3cccn3C)[nH]c2c1	x	x	x	2	x	x
CS(=O)(=O)c1ccc2nc(NC(=O)Cc3ccccc3)sc2c1	-3	-2	8	x	76*	22
Cc1ccc(NC(=O)c2cc3ccccc3o2)cc1S(=O)(=O)N(C)C	-21	3	-2	2	1	x
Cc1ccccc1Oc1cc(-n2ncc(Cl)c(Cl)c2=O)ncn1	26	4	-14	-23	85*	3
COc1ccc2cc(C(=O)NCc3ccccc3)c(=Nc3ccc(C(=O)O)cc3)oc2c1	-7	2	2	x	76*	1
CC(C)(C)NC(=O)NC(=O)CSc1ncccn1	-2	-1	5	-6	2	x
CCOC(=O)c1c(C)[nH]c(O)c1C=Nc1ccccc1	-12	2	-12	x	87*	0
Cc1csc(N/N=C\c2cccnc2)n1	-11	0	10	-21	88*	8
COc1cccc2cc(C(=O)Oc3ccc(NC(C)=O)cc3)c(=O)oc12	-2	0	1	-29	-1	x
CC(=O)Nc1cc(-c2ccc(F)cc2)[nH]n1	-25	2	-1	-13	76*	31
O=c1cc(-c2cccnc2)oc2c1ccc1ccccc12	x	-2	-11	-12	75*	2
COc1cccc(NC(=O)Nc2ccc(C(C)(C)C)cc2)c1	-4	6	2	-36	79*	8
O=C(c1ccco1)N1CCN(C(=O)c2ccc(COc3ccc(Cl)cc3Cl)o2)CC1	x	-1	-11	-3	86*	35
SMILES	MDM2 E3 inh	Wee1 stabilizer	TNF death inh	Pf gametocyte	zVAD death inh	zVAD death conf
CC(C)CC(=O)Nc1nnc(SCC(=O)Nc2ccc(F)cc2)s1	-3	6	1	2	2	x
CC(N)C12CC3CC(CC(C3)C1)C2 (centres undefined)	-7	-2	4	5	0	x
CC(/C=C/c1ccccc1)=N\NC(=O)CCc1ccccc1	-5	-1	2	-19	38	x
CCNC(=O)NC(=O)C(C)OC(=O)c1ccc(-n2nc(SC)sc2=S)cc1 (centres undefined)	-10	-1	3	x	82*	39
COc1cccc(NC(=O)CSc2nc3c(sc4ccccc43)c(=O)n2CCN(C)C)c1	-18	-1	-6	2	0	x
Nc1ncc(Br)cc1S(=O)(=O)NCCC(=O)N1CCN(c2ncccn2)CC1	-8	1	18	22	92*	3
O=c1cc(N2CCN(c3ccccc3)CC2)[nH]c(=O)n1C1CCCCC1	-8	-2	21	x	81*	26
Cc1cc(N/N=C/c2ccncc2)nc2ccccc12	-12	2	50*	-41	81*	77*
O=C(Oc1c(-c2ccccc2)oc2ccccc2c1=O)c1ccccc1	-19	-2	-8	14	79*	2
COC(=O)c1ccc(NC(=O)Nc2ccc(OC)cc2)cc1	-3	-1	5	-25	83*	2
CCCCN1C(=O)/C(=C(/C#N)C(=O)N2CCCC2)c2ccccc21	x	1	-3	-13	1	x
Cc1ccc(C)c(SCC(=O)OC/C(O)=C(\C#N)c2nc3ccccc3[nH]2)c1	-14	0	-2	6	78*	29
CCN(CC)CCc1c(C)[nH]c(C(=O)OCc2ccccc2)c1C	-10	0	-1	x	76*	38
CC[C@@H](C)C(NC(=O)OC(C)(C)C)c1cn([C@@H](CCCCNC(=O)OC(C)(C)C)C(=O)N2CCN(C(=O)OC(C)(C)C)CC2)nn1 (some centres undefined)	x	0	1	x	1	x
CCN(CC)CCCNC(=O)c1cc2c(=O)n(C)c3ccccc3c2n1C	-8	-2	4	x	77*	33
Fc1cccc(CSc2ccc(-c3ccco3)nn2)c1	-9	3	3	x	1	x
O=C(Nc1nccs1)c1ccc(S(=O)(=O)N2CCOCC2)cc1	4	0	44	16	82*	68*
CN(C)C=NC(=O)/C(C#N)=C1\CCc2ccccc2N1	-18	4	15	12	83*	6
N=C1C(c2nc3ccccc3[nH]2)=C(O)CN1C1CCCCC1	-10	5	1	10	0	x
COc1ccccc1N1CCN(C(=O)/C=C/c2ccc(C)cc2)CC1	-11	-3	1	x	2	x
N#CC(C#N)=C1C(=O)N(CCN2CCOCC2)c2ccccc21	4	0	-8	-11	86*	1
CCC(SC1=NCCS1)C(=O)Nc1nnc(-c2ccccc2OC)s1 (centres undefined)	-13	-1	3	x	83*	1
Cc1cc(C)c(C(=O)Cn2nc(C(=O)O)c3ccccc3c2=O)cc1C	-8	-2	-1	-12	-1	x
O=C(O)CSc1nnc(-c2ccc(Cl)cc2)n1-c1ccccc1	x	x	x	-20	x	x
Cc1ccc(C2CC(=O)NC(SCC(=O)Nc3nccs3)=C2C#N)cc1 (centres undefined)	-15	4	92*	-4	96*	85*
Cc1ccc2c(CSc3nnc(C4CC4)n3N)cc(=O)oc2c1	-2	-4	0	x	-1	x
